pIC50: −log10 of the molar value.
Assays:
[1] = test system: Mustela putorius furo; assay: Effects on […] and vomiting response in ferrets induced by 10 mg/kg iv dose of cisplatin; assay type: functional
How it was run: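 Ferrets given cisplatin 10 mg/kg iv to induce retching and vomiting. Test compound given iv; response observed over a 4 h period, n = 6-8 per group.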

[2] = Bioavailability in rat; assay type: ADME, organism-based; conditions: in vivo
[3] = Bioavailability expressed as F% in Rhesus monkey; assay type: ADME, organism-based, Macaca mulatta; conditions: in vivo
[4] = test system: Rattus norvegicus; assay: Plasma concentration after 3 mg/kg peroral dosing in rat at 8.0 hr in rats; assay type: ADME, organism-based; set-up: dose 3 mg/kg, route oral; conditions: in vivo, po
[5] = test system: Rhesus monkey; assay: Plasma concentration after 3 mg/kg peroral dosing in Rhesus monkey at 0.5 hr; assay type: ADME, organism-based, Macaca mulatta; set-up: dose 3 mg/kg, route oral; conditions: in vivo, po
How it was run: (§1)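 Rhesus monkeys dosed at 3 mg/kg in propylene glycol, intravenously and orally, n = 2 per data point. Plasma concentrations given as mean ± SEM, and pharmacokinetic parameters calculated with standard equations.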

[6] = test system: Rattus norvegicus; assay: Plasma concentration after 3 mg/kg peroral dosing in rat at 5.0 hr in rats; assay type: ADME, organism-based; set-up: dose 3 mg/kg, route oral; conditions: in vivo, po
[7] = test system: Rattus norvegicus; assay: Plasma concentration of 3 mg/kg iv after 0.083 hr in rats; conditions: in vivo
[8] = test system: Rhesus monkey; assay: Plasma concentration after 3 mg/kg peroral dosing in Rhesus monkey at 2.0 hr; assay type: ADME, organism-based, Macaca mulatta; set-up: dose 3 mg/kg, route oral; conditions: in vivo, po; how it was run: as §1
[9] = test system: Rattus norvegicus; assay: Plasma concentration of 3 mg/kg iv after 7 hr in rats; assay type: ADME, organism-based; set-up: dose 3 mg/kg, route intravenous; conditions: in vivo
How it was run: (§2)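 Rats given compound intravenously and orally in solution. Three rats per time point sampled for plasma drug levels. Pharmacokinetic parameters calculated from the plasma concentration–time data using standard equations. Data reported as mean ± SEM.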

[10] = test system: Rattus norvegicus; assay: Plasma concentration after 3 mg/kg peroral dosing in rat at 0.25 hr in rats; assay type: ADME, organism-based; set-up: dose 3 mg/kg, route oral; conditions: in vivo, po
[11] = test system: Rhesus monkey; assay: Plasma concentration after 3 mg/kg intravenous dosing in Rhesus monkey at 0.5 hr; assay type: ADME, organism-based, Macaca mulatta; set-up: dose 3 mg/kg, route intravenous; conditions: in vivo; how it was run: as §1
[12] = test system: Rhesus monkey; assay: Plasma concentration after 3 mg/kg peroral dosing in Rhesus monkey at 6.0 hr; assay type: ADME, organism-based, Macaca mulatta; set-up: dose 3 mg/kg, route oral; conditions: in vivo, po; how it was run: as §1
[13] = test system: Rattus norvegicus; assay: Plasma concentration of 3 mg/kg iv after 2 hr in rats; assay type: ADME, organism-based; set-up: dose 3 mg/kg, route intravenous; conditions: in vivo; how it was run: as §2
[14] = molecular target: Substance-P receptor (Homo sapiens, UniProt P25103); assay: Displacement of [125 I]-Tyr8 SP from the cloned human Tachykinin receptor 1 expressed in CHO cells; assay type: cell-based
Substance-P receptor, sequence (P25103 whole entry): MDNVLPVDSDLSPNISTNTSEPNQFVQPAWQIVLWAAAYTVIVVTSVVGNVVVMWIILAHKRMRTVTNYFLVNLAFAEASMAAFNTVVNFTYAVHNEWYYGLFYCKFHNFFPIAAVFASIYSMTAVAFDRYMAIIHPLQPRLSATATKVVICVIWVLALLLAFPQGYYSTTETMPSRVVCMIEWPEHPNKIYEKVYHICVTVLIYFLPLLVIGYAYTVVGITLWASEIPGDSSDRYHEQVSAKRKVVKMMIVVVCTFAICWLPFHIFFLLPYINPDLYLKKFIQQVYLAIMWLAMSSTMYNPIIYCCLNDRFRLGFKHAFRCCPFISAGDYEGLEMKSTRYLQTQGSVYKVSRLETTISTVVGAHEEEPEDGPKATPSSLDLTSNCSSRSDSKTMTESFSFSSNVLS

[15] = VD values expressed in (L/Kg) in rat; assay type: ADME, organism-based; conditions: in vivo; how it was run: as §2
[16] = test system: Rattus norvegicus; assay: Plasma concentration after 3 mg/kg peroral dosing in rat at 0.5 hr in rats; assay type: ADME, organism-based; set-up: dose 3 mg/kg, route oral; conditions: in vivo, po
[17] = test system: Rattus norvegicus; assay: Plasma concentration of 3 mg/kg iv after 0.5 hr in rats; assay type: ADME, organism-based; set-up: dose 3 mg/kg, route intravenous; conditions: in vivo; how it was run: as §2
[18] = test system: Rhesus monkey; assay: Plasma concentration after 3 mg/kg intravenous dosing in Rhesus monkey at 6.0 hr; assay type: ADME, organism-based, Macaca mulatta; set-up: dose 3 mg/kg, route intravenous; conditions: in vivo; how it was run: as §1
[19] = test system: Rattus norvegicus; assay: Plasma concentration of 3 mg/kg iv after 0.25 hr in rats; assay type: ADME, organism-based; set-up: dose 3 mg/kg, route intravenous; conditions: in vivo; how it was run: as §2
[20] = test system: Rattus norvegicus; assay: Plasma concentration after 3 mg/kg peroral dosing in rat at 7.0 hr in rats; assay type: ADME, organism-based; set-up: dose 3 mg/kg, route oral; conditions: in vivo, po
[21] = test system: Rhesus monkey; assay: Plasma concentration after 3 mg/kg intravenous dosing in Rhesus monkey at 0.167 hr; assay type: ADME, organism-based, Macaca mulatta; set-up: dose 3 mg/kg, route intravenous; conditions: in vivo; how it was run: as §1
[22] = test system: Rhesus monkey; assay: Plasma concentration after 3 mg/kg intravenous dosing in Rhesus monkey at 1.0 hr; assay type: ADME, organism-based, Macaca mulatta; set-up: dose 3 mg/kg, route intravenous; conditions: in vivo; how it was run: as §1
[23] = VD values expressed in (L/Kg) in Rhesus monkey; assay type: ADME, organism-based, Macaca mulatta; conditions: in vivo
How it was run: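 Rhesus monkeys dosed at 3 mg/kg in propylene glycol, intravenously and orally, with n = 2 per data point. Pharmacokinetic parameters calculated from the plasma concentration data using standard equations. Values given as mean ± SEM.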

[24] = test system: Rhesus monkey; assay: Plasma concentration after 3 mg/kg intravenous dosing in Rhesus monkey at 4.0h; assay type: ADME, organism-based, Macaca mulatta; set-up: dose 3 mg/kg, route intravenous; conditions: in vivo, 4 h; how it was run: as §1
[25] = test system: Rattus norvegicus; assay: Plasma concentration of 3 mg/kg iv after 8 hr in rats; assay type: ADME, organism-based; set-up: dose 3 mg/kg, route intravenous; conditions: in vivo; how it was run: as §2
[26] = test system: Rhesus monkey; assay: Plasma concentration after 3 mg/kg peroral dosing in Rhesus monkey at 0.167 hr; assay type: ADME, organism-based, Macaca mulatta; set-up: dose 3 mg/kg, route oral; conditions: in vivo, po; how it was run: as §1
[27] = test system: Rattus norvegicus; assay: Plasma concentration after 3 mg/kg peroral dosing in rat at 6.0 hr in rats; assay type: ADME, organism-based; set-up: dose 3 mg/kg, route oral; conditions: in vivo, po
[28] = test system: Rattus norvegicus; assay: Plasma concentration after 3 mg/kg peroral dosing in rat at 2.0 hr in rats; assay type: ADME, organism-based; set-up: dose 3 mg/kg, route oral; conditions: in vivo, po
[29] = test system: Rhesus monkey; assay: Plasma concentration after 3 mg/kg peroral dosing in Rhesus monkey at 8.0 hr; assay type: ADME, organism-based, Macaca mulatta; set-up: dose 3 mg/kg, route oral; conditions: in vivo, po; how it was run: as §1
[30] = test system: Rattus norvegicus; assay: Plasma concentration after 3 mg/kg peroral dosing in rat at 3.0 hh in rats; assay type: ADME, organism-based; set-up: dose 3 mg/kg, route oral; conditions: in vivo, po
[31] = test system: Rattus norvegicus; assay: Plasma concentration of 3 mg/kg iv after 1 hr in rats; assay type: ADME, organism-based; set-up: dose 3 mg/kg, route intravenous; conditions: in vivo; how it was run: as §2
[32] = test system: Cavia porcellus; assay: Inhibition of SP induced dermal extravasation in the guinea pig after peroral administration; assay type: functional; conditions: read-out: ID50 (the source's name)
How it was run: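 Guinea pigs were dosed orally, then challenged with intradermal SP 1 h later. Vascular leakage was measured as Evans blue extravasation into the skin. Dose-response was run with 5-12 animals per point, and ID50 is reported in mg/kg po.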

[33] = test system: Rhesus monkey; assay: Plasma concentration after 3 mg/kg peroral dosing in Rhesus monkey at 4.0h; assay type: ADME, organism-based, Macaca mulatta; set-up: dose 3 mg/kg, route oral; conditions: in vivo, po, 4 h; how it was run: as §1
[34] = test system: Rattus norvegicus; assay: Plasma concentration of 3 mg/kg iv after 6 hr in rats; assay type: ADME, organism-based; set-up: dose 3 mg/kg, route intravenous; conditions: in vivo; how it was run: as §2
[35] = organism: Oryctolagus cuniculus; assay: Displacement of [3H]diltiazem from rabbit skeletal muscle calcium channel; assay type: tissue-based; conditions: Muscle tissue
[36] = test system: Rattus norvegicus; assay: Plasma concentration after 3 mg/kg peroral dosing in rat at 0.083 hr in rats; assay type: ADME, organism-based; set-up: dose 3 mg/kg, route oral; conditions: in vivo, po
[37] = test system: Rattus norvegicus; assay: Inhibition of […] of the rat after intravenous administration; assay type: functional; conditions: read-out: ID50 (the source's name)
How it was run: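 Rats given test compound intravenously. Plasma extravasation in the dura mater measured, n = 8-10. ID50 reported in mg/kg iv.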

[38] = test system: Rattus norvegicus; assay: Plasma concentration after 3 mg/kg peroral dosing in rat at 1.0 hr in rats; assay type: ADME, organism-based; set-up: dose 3 mg/kg, route oral; conditions: in vivo, po
[39] = test system: Rhesus monkey; assay: Plasma concentration after 3 mg/kg peroral dosing in Rhesus monkey at 1.0 hr; assay type: ADME, organism-based, Macaca mulatta; set-up: dose 3 mg/kg, route oral; conditions: in vivo, po; how it was run: as §1
[40] = test system: Rhesus monkey; assay: Plasma concentration after 3 mg/kg intravenous dosing in Rhesus monkey at 8.0 hr; assay type: ADME, organism-based, Macaca mulatta; set-up: dose 3 mg/kg, route intravenous; conditions: in vivo; how it was run: as §1
[41] = Plasma clearance after intravenous administration dosing (3 mg/kg) in rat
[42] = test system: Rhesus monkey; assay: Plasma concentration after 3 mg/kg intravenous dosing in Rhesus monkey at 2.0 hr; assay type: ADME, organism-based, Macaca mulatta; set-up: dose 3 mg/kg, route intravenous; conditions: in vivo; how it was run: as §1
[43] = Plasma clearance after intravenous administration dosing (3 mg/kg) in Rhesus monkey
[44] = test system: Rattus norvegicus; assay: Plasma concentration of 3 mg/kg iv after 5 hr in rats; assay type: ADME, organism-based; set-up: dose 3 mg/kg, route intravenous; conditions: in vivo; how it was run: as §2
[45] = test system: Rattus norvegicus; assay: Plasma concentration of 3 mg/kg iv after 4 hr in rats; assay type: ADME, organism-based; set-up: dose 3 mg/kg, route intravenous; conditions: in vivo; how it was run: as §2
[46] = test system: Rattus norvegicus; assay: Plasma concentration after 3 mg/kg peroral dosing in rat at 4.0h in rats; assay type: ADME, organism-based; set-up: dose 3 mg/kg, route oral; conditions: in vivo, po, 4 h
[47] = test system: Rattus norvegicus; assay: Plasma concentration of 3 mg/kg iv after 3h in rats; assay type: ADME, organism-based; set-up: dose 3 mg/kg, route intravenous; conditions: in vivo; how it was run: as §2

O=c1[nH]nc(CN2CCC[C@H](OCc3cc(C(F)(F)F)cc(C(F)(F)F)c3)[C@@H]2c2ccccc2)[nH]1
ID90 [1]: 1 mg/kg
bioavailability [2]: 46%
bioavailability [3]: 23.7%
Concentration [4]: < 5 ng/mL
Concentration [5]: 50 ng/mL
Concentration [6]: 25 ng/mL
Concentration [7]: 599 ng/mL
Concentration [8]: 150 ng/mL
Concentration [9]: < 5 ng/mL
Concentration [10]: 29 ng/mL
Concentration [11]: 5020 ng/mL
Concentration [12]: 580 ng/mL
Concentration [13]: 135 ng/mL
pIC50 [14]: 10.30
Vd [15]: 6.5 L/kg
Concentration [16]: 70 ng/mL
Concentration [17]: 291 ng/mL
Concentration [18]: 1220 ng/mL
Concentration [19]: 244 ng/mL
Concentration [20]: < 5 ng/mL
Concentration [21]: 5240 ng/mL
Concentration [22]: 3660 ng/mL
Vd [23]: 0.55 L/kg
Concentration [24]: 1980 ng/mL
Concentration [25]: < 5 ng/mL
Concentration [26]: 20 ng/mL
Concentration [27]: 12 ng/mL
Concentration [28]: 94 ng/mL
Concentration [29]: 500 ng/mL
Concentration [30]: 65 ng/mL
Concentration [31]: 203 ng/mL
ED50 [32]: 0.037 mg/kg
Concentration [33]: 520 ng/mL
Concentration [34]: 9 ng/mL
Binding affinity [35]: 12.6 µM
Concentration [36]: 11 ng/mL
ED50 [37]: 0.028 mg/kg
Concentration [38]: 45 ng/mL
Concentration [39]: 80 ng/mL
Concentration [40]: 720 ng/mL
clearance [41]: 73 mL/min/kg
Concentration [42]: 3080 ng/mL
clearance [43]: 2.4 mL/min/kg
Concentration [44]: 21 ng/mL
Concentration [45]: 30 ng/mL
Concentration [46]: 41 ng/mL
Concentration [47]: 52 ng/mL

FC(F)(F)c1cc(CO[C@H]2CCCN(Cc3n[nH]c(S)n3)[C@H]2c2ccccc2)cc(C(F)(F)F)c1
pIC50 [14]: 9.10
Binding affinity [35]: 10 µM
